Measurements: ChEMBL document CHEMBL1146569, “The pterocellins, novel bioactive alkaloids from the marine bryozoan Pterocella vesiculosa” (J Nat Prod, 2003)

Legend:
OVCAR-8 = assay: Growth inhibition of human OVCAR8 cells; type: functional
PC-3 = assay: Growth inhibition of human PC3 cells; type: functional
[1] = Growth inhibition of human […] cells; type: functional
T47D = assay: Growth inhibition of human T47D cells; type: functional
SF-539 = assay: Growth inhibition of human SF539 cells; type: functional
SN12C = assay: Growth inhibition of human SN12C cells; type: functional
SK-MEL-28 = assay: Growth inhibition of human SK-MEL-28 cells; type: functional
HT-29 = assay: Growth inhibition of human HT-29 cells; type: functional
IGROV-1 = assay: Growth inhibition of human IGROV1 cells; type: functional
SF-295 = assay: Growth inhibition of human SF295 cells; type: functional
Amorphotheca resinae = assay: Antimicrobial activity against Cladosporium resinae assessed per disk; type: functional
RXF 393 = assay: Growth inhibition of human RXF393 cells; type: functional
EKVX = assay: Growth inhibition of human EKVX cells; type: functional
SK-OV-3 = assay: Growth inhibition of human SKOV3 cells; type: functional
Escherichia coli = assay: Antimicrobial activity against Escherichia coli assessed per disk; type: functional
NCI-H226 = assay: Growth inhibition of human NCI-H226 cells; type: functional
MDA-MB-435 = assay: Growth inhibition of human MDA-MB-435 cells; type: functional
LOX IMVI = assay: Growth inhibition of human LOXIMVI cells; type: functional
Pseudomonas aeruginosa = assay: Antimicrobial activity against Pseudomonas aeruginosa assessed per disk; type: functional
COLO 205 = assay: Growth inhibition of human COLO205 cells; type: functional
HOP-62 = assay: Growth inhibition of human HOP62 cells; type: functional
MCF7 = assay: Growth inhibition of human MCF7 cells; type: functional
MOLT-4 = assay: Growth inhibition of human MOLT4 cells; type: functional
A498 = assay: Growth inhibition of human A498 cells; type: functional
DU-145 = assay: Growth inhibition of human DU145 cells; type: functional
TK-10 = assay: Growth inhibition of human TK10 cells; type: functional
NCI-H322M = assay: Growth inhibition of human NCI-H322M cells; type: functional
CCRF-CEM = assay: Growth inhibition of human CCRF-CEM cells; type: functional
KM12 = assay: Growth inhibition of human KM12 cells; type: functional
NCI/ADR-RES = assay: Growth inhibition of human NCI/ADR-RES cells; type: functional
SR = assay: Growth inhibition of human SR cells; type: functional
SF-268 = assay: Growth inhibition of human SF268 cells; type: functional
HCC 2998 = assay: Growth inhibition of human HCC2998 cells; type: functional
[2] = Cytotoxicity against african green monkey BSC1 cells at 40 ug/disk; type: cell-based; conditions: chlorocebus aethiops, bsc-1
Procedure, shortened: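 BSC-1 cells (ATCC CCL 26), a line derived from African green monkey kidney, are the host cells of the combined antiviral/cytotoxicity assay. Cytotoxicity is scored on these cells within that assay.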

ACHN = assay: Growth inhibition of human ACHN cells; type: functional
HOP-92 = assay: Growth inhibition of human HOP92 cells; type: functional
A549 = assay: Growth inhibition of human A549 cells; type: functional
NCI-H522 = assay: Growth inhibition of human NCI-H522 cells; type: functional
CAKI-1 = assay: Growth inhibition of human Caki1 cells; type: functional
HCT-15 = assay: Growth inhibition of human HCT15 cells; type: functional
BT-549 = assay: Growth inhibition of human BT549 cells; type: functional
OVCAR-5 = assay: Growth inhibition of human OVCAR5 cells; type: functional
OVCAR-3 = assay: Growth inhibition of human OVCAR-3 cells; type: functional
NCI-H460 = assay: Growth inhibition of human NCI-H460 cells; type: functional
[3] = read-out: LC50 (the source's name)

Question: Which results are given for `COc1cn2c(cc1=O)C(=O)c1ccnc(Cc3ccccc3)c1-2` [PTEROCELLIN B]?
Answer: GI50 (OVCAR-8): 0.7 µM; TGI (OVCAR-8): 7.6 µM; CC50 (OVCAR-8; [3]): 84.8 µM; GI50 (PC-3): 1.6 µM; LC50 (concentration killing 50% of cells) (PC-3): 26.6 µM; TGI (PC-3): 5.9 µM; GI50 [1]: 1.5 µM; TGI [1]: 4.9 µM; CC50 [1, 3]: > 100 µM; GI50 (T47D): 1.3 µM; TGI (T47D): 3.2 µM; CC50 (T47D; [3]): > 100 µM; GI50 (SF-539): 1.1 µM; TGI (SF-539): 2.7 µM; CC50 (SF-539; [3]): 6.4 µM; GI50 (SN12C): 0.5 µM; LC50 (SN12C): 5.5 µM; TGI (SN12C): 1.8 µM; GI50 (SK-MEL-28): 1 µM; TGI (SK-MEL-28): 2.6 µM; CC50 (SK-MEL-28; [3]): 6.7 µM; GI50 (HT-29): 0.5 µM; LC50 (HT-29): 27.3 µM; TGI (HT-29): 3.2 µM; GI50 (IGROV-1): 1 µM; TGI (IGROV-1): 2.5 µM; CC50 (IGROV-1; [3]): 6 µM; GI50 (SF-295): 0.3 µM; LC50 (concentration killing 50% of starting cells) (SF-295): 4 µM; TGI (SF-295): 1.6 µM; MIC (Amorphotheca resinae): >60 µg; GI50 (RXF 393): 2.4 µM; LC50 (RXF 393): 45.2 µM; TGI (RXF 393): 6.9 µM; GI50 (EKVX): 1.4 µM; TGI (EKVX): 3.8 µM; CC50 (EKVX; [3]): 10.7 µM; GI50 (SK-OV-3): 2.7 µM; TGI (SK-OV-3): 13.8 µM; CC50 (SK-OV-3; [3]): 47.1 µM; MIC (Escherichia coli): >60 µg; GI50 (NCI-H226): 1.4 µM; TGI (NCI-H226): 3.5 µM; CC50 (NCI-H226; [3]): 8.4 µM; GI50 (MDA-MB-435): 0.2 µM; TGI (MDA-MB-435): 0.3 µM; CC50 (MDA-MB-435; [3]): 0.6 µM; GI50 (LOX IMVI): 0.4 µM; LC50 (LOX IMVI): 13.2 µM; TGI (LOX IMVI): 2.4 µM; MIC (Pseudomonas aeruginosa): >60 µg; GI50 (COLO 205): 0.7 µM; TGI (COLO 205): 2.3 µM; CC50 (COLO 205; [3]): 6.1 µM; GI50 (HOP-62): 1 µM; TGI (HOP-62): 2.1 µM; CC50 (HOP-62; [3]): 4.6 µM; GI50 (MCF7): 1 µM; TGI (MCF7): 3.3 µM; CC50 (MCF7; [3]): > 100 µM; GI50 (MOLT-4): 1.4 µM; LC50 (concentration killing 50% of cells) (MOLT-4): 5.6 µM; TGI (MOLT-4): 2.9 µM; GI50 (A498): 1.9 µM; TGI (A498): 4 µM; CC50 (A498; [3]): 8.5 µM; GI50 (DU-145): 0.2 µM; TGI (DU-145): 0.3 µM; CC50 (DU-145; [3]): 0.6 µM; GI50 (TK-10): 1.5 µM; TGI (TK-10): 2.9 µM; CC50 (TK-10; [3]): 5.6 µM; GI50 (NCI-H322M): 1.1 µM; LC50 (concentration killing 50% of cells) (NCI-H322M): 4.7 µM; TGI (NCI-H322M): 2.2 µM; GI50 (CCRF-CEM): 1.7 µM; TGI (CCRF-CEM): 5.2 µM; CC50 (CCRF-CEM; [3]): > 100 µM; GI50 (KM12): 0.6 µM; TGI (KM12): 1.9 µM; CC50 (KM12; [3]): 4.5 µM; GI50 (NCI/ADR-RES): 1.4 µM; TGI (NCI/ADR-RES): 3.9 µM; CC50 (NCI/ADR-RES; [3]): 15.3 µM; GI50 (SR): 0.2 µM; TGI (SR): 1.3 µM; CC50 (SR; [3]): 3.7 µM; GI50 (SF-268): 1.7 µM; LC50 (concentration killing 50% of cells) (SF-268): 21.5 µM; TGI (SF-268): 5.5 µM; GI50 (HCC 2998): 0.4 µM; LC50 (concentration killing 50% of cells) (HCC 2998): 3.2 µM; TGI (HCC 2998): 1 µM; Activity [2]: Toxic; GI50 (ACHN): 1.1 µM; TGI (ACHN): 2.9 µM; CC50 (ACHN; [3]): 7.8 µM; GI50 (HOP-92): 1.7 µM; TGI (HOP-92): 3.8 µM; CC50 (HOP-92; [3]): 8.8 µM; GI50 (A549): 0.2 µM; LC50 (50% cell kill concentration) (A549): 1.8 µM; TGI (A549): 0.5 µM; GI50 (NCI-H522): 1.1 µM; TGI (NCI-H522): 2.4 µM; CC50 (NCI-H522; [3]): 5.2 µM; GI50 (CAKI-1): 1.5 µM; TGI (CAKI-1): 3.3 µM; CC50 (CAKI-1; [3]): 7.4 µM; GI50 (HCT-15): 0.5 µM; TGI (HCT-15): 1.8 µM; CC50 (HCT-15; [3]): 4.9 µM; GI50 (BT-549): 1.5 µM; TGI (BT-549): 2.9 µM; CC50 (BT-549; [3]): 5.6 µM; GI50 (OVCAR-5): 1.2 µM; TGI (OVCAR-5): 2.4 µM; CC50 (OVCAR-5; [3]): 4.9 µM; GI50 (OVCAR-3): 0.2 µM; TGI (OVCAR-3): 0.6 µM; CC50 (OVCAR-3; [3]): 3.2 µM; GI50 (NCI-H460): 0.2 µM; LC50 (concentration causing 50% cell kill) (NCI-H460): 5.5 µM; TGI (NCI-H460): 0.8 µM
